TWEAK-Fn14 inh = blocks TWEAK-Fn14 interaction in a reporter cell assay; TWEAK-stimulated Fn14 reporter cells, luciferase luminescence, 8 h; inhibition, % at 10 µM; hit rate 2% among 360,000; in the data active means inhibition above about 50%
EWS-Fli inh = inhibitors of EWS/Fli oncoprotein transcriptional activity | A673 NR0B1-luciferase reporter, viability-normalised | inhibition, % at 12.6 µM | hit rate 0.67% among 350,000;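 active means mean inhibition of at least 50% after viability correction, with every replicate also passing that limit; inconclusive means mean reaches 50% but only one of two replicates passes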;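 further: firefly luciferase signal divided by Alamar Blue viability fluorescence both relative to DMSO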
LGR2 antag = Drosophila LGR2 receptor signaling inhibition | HEK293 LGR2, CRE-luciferase, bursicon-stimulated, 4 h | inhibition, % at 9.99 µM | hit rate 0.35% among 380,000 | AID 720647;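 active means drop in luminescence signal, shown as inhibition above about 50% in the replicate tests, limit read from the data, passing the limit was not always enough; inconclusive means probably only some replicates passing the limit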;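 further: agonist challenge used bursicon conditioned medium at about half maximal strength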
Xi reactivation = activators of X-chromosome reactivation in mouse fibroblasts | XiGFP mouse fibroblasts, % GFP-positive cells imaging, 3 d; cells co-treated with 5-aza-dC sensitizer; scaled so ellipticine positive control = 100% | activation, % at 7.58 µM | hit rate 0.055% among 360,000;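 active means mean normalized replicate activation at least 10% and every replicate at or above 10%; inconclusive means only one of the two criteria met; inactive means mean below 10% and not all replicates reach 10%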
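Material: SV40-immortalized XiGFP fibroblast cells, line 68-5-11 | Buffer or medium: DMEM containing 5-aza-dC | Dosing: One concentration, pinned | Times: 3 d treatment, 15 min room-temperature fixation | Controls: Ellipticine 6 µM positive control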
FN deposit inh = fibronectin deposition inhibition. AH1F fibroblasts, Alexa488-fibronectin deposition fluorescence, overnight. inhibition, % at 12.6 µM. hit rate 0.086% among 350,000;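 active means mean inhibition across replicates of 30% or more, regardless of how many single replicates reach that level; inconclusive means mean under 30% yet at least half of replicates reach 30%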
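Assay system: AH1F fibroblasts / Quantity: 10000 cells per well / Medium: DMEM plus 2% serum, read in PBS / Reagent: labelled fibronectin 24 nM / Dosing: single dose, pinned / Times: 1 h cell attachment, overnight exposure to compound and label / Signal: fluorescence, ex 485 nm, em 525 nm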
TROY signal inh = TROY signaling inhibition; Q293 LMP1-TROYcd NF-kB luciferase reporter, 4 h; inhibition, % at 10 µM; hit rate 0.98% among 360,000;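 active means compounds whose plate-normalised and pattern-corrected inhibition of the luciferase reporter signal at the single screening dose is 50% or more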
A number is an active result; . = inactive; ? = inconclusive; / = no result given. A selection: hits, their analogues and other compounds. The true share with any hit is near 2.3%.

SMILES	TWEAK-Fn14 inh	EWS-Fli inh	LGR2 antag	Xi reactivation	FN deposit inh	TROY signal inh
CCOC(=O)Cc1ccc(NC(=O)c2ccc(C(C)(C)C)cc2)cc1	.	/	/	/	/	.
Cc1c(O)ccc2c(CN3CCN(Cc4ccccc4)CC3)cc(=O)oc12	.	.	.	.	.	.
C[C@@H]1CN([C@@H](C)CO)C(=O)c2cccc(NS(=O)(=O)c3cn(C)cn3)c2O[C@H]1CN(C)C(=O)Nc1ccc2c(c1)OCO2	/	.	.	.	/	/
CC(=O)c1cccc(NC(=O)c2ccc(NC(=O)CCS(=O)(=O)c3cccs3)cc2)c1	.	.	.	.	.	.
COc1ccccc1CN(C)C[C@@H]1OCc2ccccc2-c2c(n(C)c3ccccc23)C(=O)N([C@H](C)CO)C[C@H]1C	/	/	/	.	.	/
CCC(=NCCc1c(C)[nH]c2ccc(OC(F)(F)F)cc12)C1=C(O)CC(c2ccccc2)CC1=O (stereo unspecified)	.	51	.	.	.	.
c1ccc(-c2csc3ncnc(NCC4COc5ccccc5O4)c23)cc1 (stereo unspecified)	91	.	.	.	/	59
O=C(C[C@@H]1CC[C@H](NC(=O)NC2CCCCC2)[C@H](CO)O1)NCc1ccc(Cl)cc1	/	.	.	.	.	/
O=C(Nc1ccccc1)C1=C[C@@H](C2CCCCC2)C[C@@H](OCCCCO)O1	62.0	.	.	.	.	67.1
O=C(Nc1nc2ccccc2[nH]1)c1ccc(Cl)cc1	69	53	57	.	.	.
O=C1C=CC(O)(c2cc(=O)c3c(O)cc(O)cc3o2)C=C1	92.2	72.9	89.3	.	.	.
c1ccc(-c2nnc(N3CCN(c4ccccn4)CC3)c3ccccc23)cc1	.	/	/	/	.	.
Cc1ccc(S(=O)(=O)NCc2ccc(C(=O)N3CCN(c4ccc([N+](=O)[O-])cc4)CC3)cc2)cc1	50.3	.	.	.	.	.
COC(=O)c1sccc1N/N=C/c1cccc(Oc2ccccc2)c1	53	.	.	.	.	71
CNC[C@H]1OCCCC[C@@H](C)Oc2ccc(N(C)C)cc2C(=O)N([C@H](C)CO)C[C@@H]1C	/	.	.	.	/	/
C[C@H]1CN([C@@H](C)CO)C(=O)Cc2cc(NC(=O)C3CCCCC3)ccc2O[C@H]1CN(C)S(=O)(=O)c1cn(C)cn1	/	.	.	.	/	/
Cc1cccc(Sc2ccc([N+](=O)[O-])cc2[N+](=O)[O-])n1	.	.	.	.	.	.
COc1ccc(NC(C)=O)cc1NC(C)C(=O)Nc1cccc2ccccc12 (stereo unspecified)	.	/	.	/	/	57.1
CC(C)(C)[C@@H]1C=C(C(=O)O)O[C@H](OCCCCO)C1	.	.	.	.	.	.
CC(=NCCc1c(C)[nH]c2ccc(OCc3ccccc3)cc12)C1=C(O)CC(c2ccccc2)CC1=O (stereo unspecified)	.	.	.	.	/	.
O=C(Nc1nc2ccccc2[nH]1)C1CC(=O)N(c2ccc3c(c2)OCCO3)C1 (stereo unspecified)	69	/	/	/	/	.
COc1ccc(NC(=S)Nc2cccc(Cl)c2)cc1OC	.	.	.	.	/	.
COc1cc(OC)c(-c2c3cc(O)c(=O)cc-3oc3cc(O)c(O)cc23)cc1OC	62	.	.	.	.	.
COc1cc(C(=O)N2CCN(c3ccc([N+](=O)[O-])cc3)CC2)ccc1OCc1c(C)noc1C	73.0	/	/	/	/	/
COc1ccc(-c2csc(NC(=O)CSc3nc(C)cs3)n2)cc1	.	/	/	/	.	.
SMILES	TWEAK-Fn14 inh	EWS-Fli inh	LGR2 antag	Xi reactivation	FN deposit inh	TROY signal inh
COc1ccc(CN(C)C[C@@H]2Oc3ccc(NC(=O)NC4CCCCC4)cc3CC(=O)N([C@H](C)CO)C[C@H]2C)cc1	/	/	.	.	/	/
Cc1ccc(N(C)S(=O)(=O)c2ccc(-c3cnc(C4CC4)o3)cc2)cc1	.	51.9	.	.	.	.
O=C(Nc1cccc([N+](=O)[O-])c1)c1ccc2ccccc2c1O	53	.	.	.	.	.
COc1ccc(OC)c(S(=O)(=O)Nc2cc3c4c(c2)C(C)C(=O)N4CCC3)c1 (stereo unspecified)	.	.	.	.	.	57
C/C=C/c1ccc2c(c1)O[C@@H](CN(C)C(=O)Nc1ccc(F)cc1)[C@@H](C)CN([C@@H](C)CO)S2(=O)=O	/	.	.	.	/	/
CN1C[C@H]2[C@@H](c3ccccc31)[C@@H](CO)N2C(=O)C1CCCCC1	/	.	.	.	/	/
COc1ccc(-n2c(COc3ccc(Cl)cc3)nnc2SCc2ccc(C#N)cc2)cc1	.	/	/	/	.	.
Cc1c(C(=O)OCC(C)C)[nH]c2c1C(=O)CC(c1ccco1)C2 (stereo unspecified)	.	53.4	.	.	.	.
CO[C@@H]1CN(C)C(=O)c2cc(NC(=O)C3CCCCC3)ccc2OC[C@@H](C)N(Cc2nccs2)C[C@@H]1C	/	.	.	.	.	/
O=C(c1cc(COc2c(F)cccc2F)on1)N1CCC(c2ccccc2Cl)C1 (stereo unspecified)	.	.	.	.	.	.
CCOC(=O)/C(=C/c1c(C)n(C)c2ccc([N+](=O)[O-])cc12)C(C)=O	73	.	.	.	.	50
Cc1nc2c(C(=O)NCCC(C)C)c[nH]n2c(=O)c1Cc1ccccc1F	.	/	/	/	/	68.6
O=C(O)Cc1c[nH]c2ccccc12	.	.	.	/	/	.
CC(=O)N1CCC(C(=O)Nc2ccccc2)(N(Cc2ccccc2)C(=O)c2cccnc2)CC1	.	/	/	/	/	51
COc1ccc(S(=O)(=O)Nc2ccc3c(c2)C(=O)N([C@@H](C)CO)C[C@H](C)[C@H](CN(C)S(=O)(=O)c2ccccc2)OCCCC[C@@H](C)O3)cc1	/	.	.	.	/	/
COc1ccc(NC(=O)C(=O)NCC2CCCN2S(=O)(=O)c2cc(C)ccc2C)cc1 (stereo unspecified)	.	57	.	.	.	.
C[C@H]1CN([C@@H](C)CO)C(=O)Cc2cc(NC(=O)Cc3ccccc3)ccc2O[C@H]1CN(C)Cc1ccc(C(=O)O)cc1	/	.	.	.	/	/
CCN(CC)CCOC(=O)/C=C/c1ccccc1	.	.	.	.	.	.
O=C(NCCCSc1ccccc1)c1cc(Br)ccc1O	51	/	.	.	.	.
Cc1ccc(Cl)cc1-c1cc(C(=O)NCc2cc(C(F)(F)F)cc(C(F)(F)F)c2)[nH]n1	61	.	/	.	.	.
COc1cc2oc(=O)cc(-c3ccc(-c4ccc(C)cc4)cc3)c2c(OC)c1OC	.	.	.	.	/	.
COc1ccc(OC)c(S(=O)(=O)Nc2cc3c4c(c2)CCC(=O)N4CCC3)c1	.	.	.	.	.	.
C[C@H]1CN([C@@H](C)CO)C(=O)Cc2cc(NC(=O)CCCCCC(=O)Nc3ccccc3N)ccc2O[C@@H]1CN(C)S(=O)(=O)c1ccc(Cl)cc1	/	.	.	.	/	/
CCOC(=O)c1ccc2ncc(C(=O)OCC)c(Nc3ccc(N4CCOCC4)cc3)c2c1	53	.	55	.	.	.
CCCNC(=O)N1C[C@@H](O)COC[C@@H]2O[C@@H](CC(=O)NCc3ccncn3)CC[C@H]21	/	.	.	.	.	/
CCCCNC(=O)c1sc(=S)n2c1[nH]c(=O)c1ccccc12	.	/	/	/	.	56

Bioassay records: PubChem, several laboratories
